Results taken from ChEMBL document CHEMBL4513216, “Probing the Open Global Health Chemical Diversity Library for Multistage-Active Starting Points for Next-Generation Antimalarials” (ACS Infect Dis, 2020).

Experiment: Toxicity liver stage against HepG2, at 10uM
Type: cell-based
Design: test concentration 10 uM, cell line HepG2-A16-CD81EGFP
Settings: human, HepG2-A16-CD81EGFP cells; read-out: INHIBITION
Procedure, shortened: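 Uninfected HepG2-A16-CD81EGFP cells, 3 × 10^3 per well, 1536-well, plated on prespotted compound at 10 μM final, parasite-free screening media added to match infected plates; puromycin 10 μM positive, DMSO 0.5% negative; run in parallel with 48 h PbLuc assay at 37 °C, 5% CO2; viability by CellTiter-Glo luminescence, normalized to controls.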

SMILES	cytotoxicity at 10 µM [%]
CC(C)NC(=O)N[C@H]1C[C@@H](c2nc(-c3ccc(F)cc3)no2)N(C)C1	-7.97
COc1ccccc1CN1CC[C@H](c2nnc(-c3cncn3C)o2)C1	8.33
CCOC(=O)CNC(=O)NCc1cccn1Cc1ccc(F)cc1	11.6
COc1ccc(F)cc1S(=O)(=O)NCC(O)c1sccc1C (stereo not given)	-0.269
CSCCC(C)(O)CNS(=O)(=O)Cc1cccc(C)c1 (stereo not given)	1.09
O=c1[nH]c2cc(S(=O)(=O)N3CCC(c4ccsc4)CC3)ccc2o1	-9.69
Cc1cnc(N2CCCn3c(nnc3Cn3cccn3)C2)nc1	6.19
CS(=O)(=O)N1CCC2(CC1)CN(CCn1cccn1)C(=O)CO2	-2.79
CC(=O)N1C[C@H]2C3(CCN(S(C)(=O)=O)CC3)CC[C@@]2(C(=O)N(C)C)C1	-1.16
CN1[C@@H](C(=O)NCC2CC2)C[C@@H]2CN(c3ncccn3)C[C@@H]21	9.85
O=C(c1ccsc1)N1CCc2c(CNc3nccs3)n[nH]c2C1	10.9
Cn1cccc1C(=O)N[C@@H]1CN(S(C)(=O)=O)[C@@H]2COC[C@@H]21	14.1
Cc1ncsc1CN1CC[C@H]2OCC[C@@]2(C(=O)N2CCCO2)C1	-0.0653
CCC1=N[C@@]2(CC[C@@H]3CN(S(=O)(=O)CC)C[C@@H]32)C(=O)N1CC	5.22
COCC1CN(Cc2cccnc2OC)Cc2cnn(C)c21 (stereo not given)	2.69
CC1CCN(c2nccn3c(=O)[nH]nc23)CC1	6.09
Cn1c(C(F)(F)F)nn(CCNC(=O)CSCc2ccccc2)c1=O	-24
CCn1nccc1CNC(=O)C1CCCO1 (stereo not given)	-2.21
CCn1cc(Br)c(C(=O)NCc2ccccc2)n1	7.61
CC1CCC2(CC1)NC(=O)c1cc(Br)ccc1-n1nnnc12 (stereo not given)	10.1
CC(C)Cc1noc(C2CCN(C(=O)c3cccs3)CC2)n1	9.81
CCn1nc(C)c2c1cnn2CCNS(C)(=O)=O	7.55

SMILES	cytotoxicity at 10 µM [%]
CCCc1nc(NCCOC)c2c(n1)c(C)nn2CC	3.36
O=C(NCCCn1cccn1)C1(c2ccccc2)CCOCC1	5.78
O=C(COCc1nc(-c2ccncc2)no1)N1CCCC1	-10.7
Cc1cc(-c2ccnn2C)nc(C2CCCN(S(C)(=O)=O)C2)n1 (stereo not given)	3.33
CC1(c2ncc(CN(CC(=O)O)Cc3ccccc3)cn2)CCCCO1 (stereo not given)	-3.73
CN1C[C@@H](C(=O)NC2CC2)[C@@]2(COc3ccc(F)cc3C2=O)C1	-26.5
Cn1ccc(C(=O)N2CCc3[nH]nc(Nc4ccccc4)c3C2)n1	5.21
Cn1ccc(C(=O)NCC2(O)CCN(c3cnccn3)C2)n1 (stereo not given)	3.45
CN(C)C(=O)c1nc(-c2ccc(S(C)(=O)=O)cc2)c2cnccn12	7.27
CN(C)C(=O)N1CCN(c2ccc(Cl)nn2)C(=O)C1	9.1
CCC(c1ccc(F)cc1)N1CCn2c(CO)nnc2C1 (stereo not given)	-9.15
Cc1nnc(NCCc2coc(-c3ccccc3)n2)c(C#N)c1C	-14.3
CC(C)c1nc(S(=O)(=O)Nc2ccnn2C2CCCC2)c[nH]1	-3.36
Cn1c(CO)cnc1SC1CCCN(c2ccccc2F)C1=O (stereo not given)	-4
OC(CNCc1nnc2ccccn12)c1ccc2c(c1)OCCCO2 (stereo not given)	2.93
COc1cccc(CC(C)NC(=O)NCCc2cccnc2)c1 (stereo not given)	-11
CCN1CC(COC(=O)c2cccc(Br)c2)CC1=O (stereo not given)	4.91
Cc1cc(C2CCCN(Cc3nnc(Cc4ccccc4)o3)C2)n[nH]1 (stereo not given)	-5.78
NC(=O)C1CCN(C(=O)NC2CCc3cc(F)ccc32)CC1 (stereo not given)	2.52
CN(C)C1Cc2ccccc2N(S(=O)(=O)c2ccccc2C#N)C1 (stereo not given)	0.71
NC(=O)C1CCN(C(=O)NCc2ccc3c(c2)OCCO3)CC1	-8.14
Cc1nn(C)c(N2CCCN(C)CC2)c1CNC(=O)CCC(C)C	-1.08

SMILES	cytotoxicity at 10 µM [%]
Cc1nn(CC(C)C)c(C)c1CC(=O)N1CCCC(NS(C)(=O)=O)C1 (stereo not given)	6.29
OCc1cc2ccccc2nc1N1CCCC1	-8.82
Cc1csc(C2CCCCN2C(=O)COCc2nc(C)no2)n1 (stereo not given)	1.09
O=C(NCc1cccnc1)NCC(O)c1ccccc1C(F)(F)F (stereo not given)	1.5
CNS(=O)(=O)CC(=O)N(Cc1c(F)cccc1Cl)C1CC1	4.71
CCC(O)CN(CC(=O)Nc1cc(C)no1)c1ccccc1 (stereo not given)	-2.59
CC(=O)Nc1ccc(C(=O)N2CCOc3nc(C)ccc32)cc1	2.81
O=C(c1ccncc1F)N1CCCC1c1nc(-c2ccccc2)n[nH]1 (stereo not given)	1.34
CSc1ccsc1C(=O)NS(=O)(=O)c1cccc(C#N)c1	7.49
Cc1nnc(SC2CCN(c3sccc3C#N)C2=O)s1 (stereo not given)	-7.22
CC(O)CN1CCC(CN(C)CC(=O)NC(C)C)CC1 (stereo not given)	-2.32
OCCN1CCN(CC(O)c2ccc(C(F)(F)F)cc2)CC1 (stereo not given)	-10
CCS(=O)(=O)CCNC(=O)NC(C)c1ccc(C)s1 (stereo not given)	-8.64
CC(C)n1nc2c(cc1=O)CN(CC(=O)N(C)c1nccs1)CC2	-9.94
CC(C)(C)OC(=O)NC1(c2noc(-c3ccoc3)n2)CCC1	3.12
CCc1nc(C2CCCN2CCc2cccs2)no1 (stereo not given)	-108
CN1CCOC(C(=O)N2CCOC3(CCCC3)C2)C1 (stereo not given)	7.28
Cc1cc(C)n(CC2CCCN2C(=O)Cc2csc(C)n2)n1 (stereo not given)	9.3
O=c1[nH]c(N2CC(O)C2)nc2c1cnn2-c1ccccc1	1.92
CCC(CNC(=O)c1ccc(Br)o1)N1CCc2ccccc2C1 (stereo not given)	-20.5
O=C(NCc1cccc(F)c1)N1CCc2ncnc(NC3CC3)c2CC1	-105
CS(=O)(=O)N1CCO[C@@H]2CN(C(=O)Cc3cccs3)CC[C@@H]2C1	-108

SMILES	cytotoxicity at 10 µM [%]
Cc1nc(N2CCOCC2)nc2c1CN(CC(=O)N(C)C)CC2	-101
CC(C)NC(=O)C1CN(C(=O)Nc2cccc(F)c2)CC12CCOCC2 (stereo not given)	-85.8
C[C@@H]1CN(C(=O)NC2CC2)C[C@]12CCN(c1ccsc1)C2=O	0.77
CS(=O)(=O)N1CCC(N2CCCC2c2ccccn2)CC1 (stereo not given)	-7.65
CCN1CC2(CCC1=O)CCN(Cc1nncn1C)CC2	4.46
O=C(NCC1CCCO1)c1cc(COc2ccccc2F)[nH]n1 (stereo not given)	10.8
CCOC(=O)CCNC(=O)N1CCCC(CNC(=O)c2cccs2)C1 (stereo not given)	0.712
Cc1cc(NCc2nnc3n2CCCCC3)n2nc(C)c(C)c2n1	5.66
CCNc1ncc(C(=O)N[C@H](C(N)=O)c2ccccc2)cn1	10.6
CCOCc1nc2c(c(N(C)Cc3ccsc3)n1)CCNCC2	11.1
COCCN(Cc1sccc1C)Cc1nccn1CCOC	2.33
Cc1nonc1N1CCN(Cc2nc(CC3CC3)no2)CC1	9.34
O=C(NCCOCCO)[C@@]12CNC[C@@H]1CN(C1CCCC1)C2	-16.4
Cc1cn(CC(=O)Nc2cc(C(C)(C)C)nn2C)cn1	0.79
Cc1ccccc1C(C(=O)NCCSC(C)C)N(C)C (stereo not given)	9.38
COc1ccc(OC)c2c(C)cc(N(C)Cc3cc(C)on3)nc12	1.42
CC(=O)c1ccc(CN2C[C@@H](CN3CCC(O)CC3)[C@@H](CO)C2)cc1	9.99
O=C(c1ncccc1O)N1CCN(Cc2ccco2)C(CCO)C1 (stereo not given)	3.89
O=C(N[C@@H]1CCNC[C@H]1O)c1ccccc1OC(F)(F)C(F)F	-3.28
COc1cccc(CNc2nc(O)cc(C3CC(=O)N(C)C3)n2)c1 (stereo not given)	-2.24
CCn1cc(C(=O)N2CCCC(c3[nH]ncc3S(C)(=O)=O)C2)cn1 (stereo not given)	8.42
O=C(NCc1ccco1)N1CCN(Cc2ccc3c(c2)CCO3)CC1	-2.83

SMILES	cytotoxicity at 10 µM [%]
CN(C)C(=O)CS(=O)(=O)Cc1cc(Cl)c2c(c1)OCCO2	1.38
NC(=O)C1CCN(C(=O)NCc2csc(Br)c2)CC1	-18
Cc1cnn(CC2CN(CC(=O)Nc3cc(C)on3)CCO2)c1 (stereo not given)	-7.3
O=C(c1cccc2cccnc12)N1CCCC(n2ccnc2)C1 (stereo not given)	-5.75
CCCc1nc(CN2CCCC2Cn2cncn2)no1 (stereo not given)	-2
COCCCNC(=O)N1CCC(CNC(=O)c2cnn(C)c2)CC1	-1.3
Cc1ccc(N2CCCC(NCc3ccc(C)s3)C2)nn1 (stereo not given)	-2.51
COc1cc(C)nc(N2CCN(C(=O)CCn3cc(C)cn3)CC2)n1	-3.56
COc1c(C)cnc(CN2CCOC(Cn3nc(C)nc3C)C2)c1C (stereo not given)	-13.1
Cc1cn2c(n1)CCC(NC(=O)c1cc(Br)cn1C)C2 (stereo not given)	3.18
CS(=O)(=O)NC1CCCN(C(=O)NCc2cc[nH]n2)C1 (stereo not given)	4.14
Cn1nc2c(cc1=O)CN(Cc1nnc(-c3ccc(F)cc3)o1)CC2	-9.47
CCc1onc(C)c1C(=O)N1CCN(c2ncc3c(n2)CCOC3)CC1	0.0912
Cn1nc(CNC(=O)CC#N)c2c1CN(CC1CC1)CC2	7.4
Cc1ccc(CN2CCn3cc(CNC(=O)c4cnn(C)c4)nc3C2)s1	1.13
COCCN1CCn2cc(CNC(=O)c3cnn(C)c3)nc2C1	-3.09
COCCN1C[C@@H]2[C@@H](OC)CCN(Cc3cccs3)[C@@H]2C1	3.86
CN(Cc1cccnc1)CC1CC12CCN(c1nncs1)CC2 (stereo not given)	9.28
CCS(=O)(=O)NC[C@]12COC[C@H]1CN(Cc1cccnc1OC)C2	1.97
OCCN1CCOC2(CCCN(c3ncc(F)cn3)C2)C1 (stereo not given)	5.98
CN(C)CCN1CCO[C@H]2CN(Cc3ccccn3)C[C@H]21	-1.91
Cn1ccnc1CN1CCO[C@H]2C(CNC(=O)c3ccco3)CC[C@@H]21 (stereo not given in full)	3.62
